Measured values taken from ChEMBL document CHEMBL4270599, “Synthesis of a 3'-C-ethynyl-β-d-ribofuranose purine nucleoside library: Discovery of C7-deazapurine analogs as potent antiproliferative nucleosides” (Eur J Med Chem, 2018).

Key:
CCRF-CEM = assay: Antiproliferative activity against human CEM cells after 72 hrs by Coulter counter method; format: functional, cell-based
Outline: (§1)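 Cell count assay in 96-well microtiter plates; (5–7.5) × 10⁴ tumor cells per well plus test compound. Cells proliferated at 37 °C in humidified CO₂-controlled atmosphere, 48 h for murine leukemia L1210, 72 h for human lymphocytic CEM and cervix carcinoma HeLa. Counted by Coulter counter; IC₅₀ is the concentration that inhibits proliferation by 50%.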

HeLa = assay: Antiproliferative activity against human HeLa cells after 72 hrs by Coulter counter method; format: functional, cell-based; outline: as §1
HOP-62 = assay: Cytotoxicity against human HOP62 cells after 48 hrs by SRB assay; format: functional; conditions: HOP-62, 48 h
COLO 205 = assay: Cytotoxicity against human COLO205 cells after 48 hrs by SRB assay; format: functional; conditions: COLO 205, 48 h
SF-295 = assay: Cytotoxicity against human SF295 cells after 48 hrs by SRB assay; format: functional; conditions: SF-295, 48 h
SNB-19 = assay: Cytotoxicity against human SNB19 cells after 48 hrs by SRB assay; format: functional; conditions: SNB-19, 48 h
M14 [1] = assay: Cytotoxicity against human M14 cells after 48 hrs by SRB assay; format: functional; conditions: M14, 48 h
MDA-MB-435 = assay: Cytotoxicity against human MDA-MB-435 cells after 48 hrs by SRB assay; format: functional; conditions: MDA-MB-435, 48 h
SK-MEL-5 = assay: Cytotoxicity against human SK-MEL-5 cells after 48 hrs by SRB assay; format: functional; conditions: SK-MEL-5, 48 h
OVCAR-8 = assay: Cytotoxicity against human OVCAR8 cells after 48 hrs by SRB assay; format: functional; conditions: OVCAR-8, 48 h
SK-OV-3 [2] = assay: Cytotoxicity against human SKOV3 cells after 48 hrs by SRB assay; format: functional; conditions: SK-OV-3, 48 h
ACHN = assay: Cytotoxicity against human ACHN cells after 48 hrs by SRB assay; format: functional
T47D = assay: Cytotoxicity against human T47D cells after 48 hrs by SRB assay; format: functional
A549 = assay: Growth inhibition of human A549/ATCC cells assessed as cell growth at 10^-8 M incubated for 48 hrs by sulforhodamine B assay relative to control; format: functional; conditions: A549, 48 h, read-out: Activity
NCI-H226 [3] = assay: Growth inhibition of human NCI-H226 cells assessed as cell growth at 10^-8 M incubated for 48 hrs by sulforhodamine B assay relative to control; format: functional; conditions: NCI-H226, 48 h, read-out: Activity
U-251 = assay: Growth inhibition of human U251 cells assessed as cell growth at 10^-8 M incubated for 48 hrs by sulforhodamine B assay relative to control; format: functional; conditions: U-251, 48 h, read-out: Activity
RPMI-8226 = assay: Growth inhibition of human RPMI8226 cells assessed as cell growth at 10^-7 M incubated for 48 hrs by sulforhodamine B assay relative to control; format: functional; conditions: RPMI-8226, 48 h, read-out: Activity
NCI-H226 [4] = assay: Growth inhibition of human NCI-H226 cells assessed as cell growth at 10^-7 M incubated for 48 hrs by sulforhodamine B assay relative to control; format: functional; conditions: NCI-H226, 48 h, read-out: Activity
HT-29 = assay: Growth inhibition of human HT-29 cells assessed as cell growth at 10^-7 M incubated for 48 hrs by sulforhodamine B assay relative to control; format: functional; conditions: HT-29, 48 h, read-out: Activity
SF-539 [5] = assay: Growth inhibition of human SF539 cells assessed as cell growth at 10^-7 M incubated for 48 hrs by sulforhodamine B assay relative to control; format: functional; conditions: SF-539, 48 h, read-out: Activity
M14 [6] = assay: Growth inhibition of human M14 cells assessed as cell growth at 10^-7 M incubated for 48 hrs by sulforhodamine B assay relative to control; format: functional; conditions: M14, 48 h, read-out: Activity
OVCAR-3 = assay: Growth inhibition of human OVCAR3 cells assessed as cell growth at 10^-7 M incubated for 48 hrs by sulforhodamine B assay relative to control; format: functional; conditions: OVCAR-3, 48 h, read-out: Activity
MOLT-4 = assay: Growth inhibition of human MOLT4 cells assessed as cell growth at 10^-6 M incubated for 48 hrs by sulforhodamine B assay relative to control; format: functional; conditions: MOLT-4, 48 h, read-out: Activity
HOP-92 = assay: Growth inhibition of human HOP92 cells assessed as cell growth at 10^-6 M incubated for 48 hrs by sulforhodamine B assay relative to control; format: functional; conditions: HOP-92, 48 h, read-out: Activity
SF-268 = assay: Growth inhibition of human SF268 cells assessed as cell growth at 10^-6 M incubated for 48 hrs by sulforhodamine B assay relative to control; format: functional; conditions: SF-268, 48 h, read-out: Activity
SF-539 [7] = assay: Growth inhibition of human SF539 cells assessed as cell growth at 10^-6 M incubated for 48 hrs by sulforhodamine B assay relative to control; format: functional; conditions: SF-539, 48 h, read-out: Activity
PC-3 = assay: Growth inhibition of human PC3 cells assessed as cell growth at 10^-6 M incubated for 48 hrs by sulforhodamine B assay relative to control; format: functional; conditions: PC-3, 48 h, read-out: Activity
MCF7 = assay: Growth inhibition of human MCF7 cells assessed as cell growth at 10^-6 M incubated for 48 hrs by sulforhodamine B assay relative to control; format: functional; conditions: MCF7, 48 h, read-out: Activity
KM12 = assay: Growth inhibition of human KM12 cells assessed as cell growth at 10^-5 M incubated for 48 hrs by sulforhodamine B assay relative to control; format: functional; conditions: KM12, 48 h, read-out: Activity
SK-OV-3 [8] = assay: Growth inhibition of human SKOV3 cells assessed as cell growth at 10^-4 M incubated for 48 hrs by sulforhodamine B assay relative to control; format: functional; conditions: SK-OV-3, 48 h, read-out: Activity
TK-10 = assay: Growth inhibition of human TK10 cells assessed as cell growth at 10^-4 M incubated for 48 hrs by sulforhodamine B assay relative to control; format: functional; conditions: TK-10, 48 h, read-out: Activity
[9] = read-out: pLC50 (the source's name) (converted)
[10] = read-out: LC50 (the source's name)

## C#C[C@@]1(O)[C@@H](CO)O[C@@H](n2cc(F)c3c(N)ncnc32)[C@@H]1O
CCRF-CEM
  IC50: 160 nM
HeLa
  IC50: 150 nM
HOP-62; read-out: TGI
  TGI: 7790 nM
HOP-62; read-out: pGI50 (converted)
  GI50: 575 nM
HOP-62; [9]
  CC50: > 100000 nM
HOP-62; read-out: pTGI (converted)
  TGI: 7760 nM
COLO 205; read-out: GI50
  GI50: 263 nM
COLO 205; read-out: TGI
  TGI: 1300 nM
COLO 205; read-out: pGI50 (converted)
  GI50: 263 nM
COLO 205; [9]
  CC50: 9330 nM
COLO 205; read-out: pTGI (converted)
  TGI: 1290 nM
SF-295; read-out: TGI
  TGI: 2330 nM
SF-295; read-out: pGI50 (converted)
  GI50: 646 nM
SF-295; [9]
  CC50: 6760 nM
SF-295; read-out: pTGI (converted)
  TGI: 2340 nM
SNB-19; [10]
  CC50: > 100000 nM
SNB-19; read-out: TGI
  TGI: 13700 nM
SNB-19; read-out: pGI50 (converted)
  GI50: 525 nM
SNB-19; read-out: pTGI (converted)
  TGI: 13800 nM
M14 [1]; [10]
  CC50: > 100000 nM
M14 [1]; read-out: TGI
  TGI: 2390 nM
M14 [1]; read-out: pGI50 (converted)
  GI50: 479 nM
M14 [1]; read-out: pTGI (converted)
  TGI: 2400 nM
MDA-MB-435; read-out: TGI
  TGI: 3260 nM
MDA-MB-435; read-out: pGI50 (converted)
  GI50: 417 nM
MDA-MB-435; [9]
  CC50: 45700 nM
MDA-MB-435; read-out: pTGI (converted)
  TGI: 3240 nM
SK-MEL-5; read-out: TGI
  TGI: 1330 nM
SK-MEL-5; read-out: pGI50 (converted)
  GI50: 269 nM
SK-MEL-5; [9]
  CC50: 4170 nM
SK-MEL-5; read-out: pTGI (converted)
  TGI: 1350 nM
OVCAR-8; read-out: TGI
  TGI: 3690 nM
OVCAR-8; read-out: pGI50 (converted)
  GI50: 257 nM
OVCAR-8; [9]
  CC50: > 100000 nM
OVCAR-8; read-out: pTGI (converted)
  TGI: 3720 nM
SK-OV-3 [2]; [10]
  CC50: > 100000 nM
SK-OV-3 [2]; read-out: TGI
  TGI: 2090 nM
SK-OV-3 [2]; read-out: pGI50 (converted)
  GI50: 288 nM
SK-OV-3 [2]; read-out: pTGI (converted)
  TGI: 2090 nM
ACHN
  GI50: 240 nM
ACHN; [10]
  CC50: > 100000 nM
ACHN; read-out: TGI
  TGI: > 100000 nM
ACHN; read-out: pTGI (converted)
  TGI: > 100000 nM
T47D; read-out: TGI
  TGI: 770 nM
T47D; read-out: pGI50 (converted)
  GI50: 214 nM
T47D; [9]
  CC50: 20000 nM
T47D; read-out: pTGI (converted)
  TGI: 776 nM
A549
  growth at 0.01 µM: 93%
NCI-H226 [3]
  growth at 0.01 µM: 92%
U-251
  growth at 0.01 µM: 97%
RPMI-8226
  growth at 0.1 µM: 76%
NCI-H226 [4]
  growth at 0.1 µM: 95%
HT-29
  growth at 0.1 µM: 68%
SF-539 [5]
  growth at 0.1 µM: 107%
M14 [6]
  growth at 0.1 µM: 95%
OVCAR-3
  growth at 0.1 µM: 107%
MOLT-4
  growth at 1 µM: 11%
HOP-92
  growth at 1 µM: 24%
SF-268
  growth at 1 µM: 42%
SF-539 [7]
  growth at 1 µM: 60%
PC-3
  growth at 1 µM: 11%
MCF7
  growth at 1 µM: -8%
KM12
  growth at 10 µM: 7%
SK-OV-3 [8]
  growth at 100 µM: -30%
TK-10
  growth at 100 µM: -24%
